Tests used:
Mus musculus [1] = assay: Toxicity in C3H/HeN mouse assessed as mortality at 117 umol/kg, ip; format: organism-based; details: in vivo
Outline: (§1)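 Male C3H/HeN mice, about 50 days old, in groups of 4. Baseline body weight and food and water intake were recorded for 7–10 days before treatment. A single ip injection in 42% aqueous DMSO was given on day 1, with vehicle-only controls. Body weight and food and water intake were then monitored 2–3 times per week for 60 days, with deaths noted.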

Mus musculus [2] = assay: Induction of weight loss in C3H/HeN mouse at 37.8 umol/kg, ip after 60 days (reference value: 23.9 +/- 4.6 %); format: functional
Mus musculus [3] = assay: Induction of weight loss in C3H/HeN mouse at 50.2 umol/kg, ip after 60 days (reference value: 27.4 +/- 9.4 %); format: functional
Mus musculus [4] = assay: Induction of weight loss in C3H/HeN mouse at 12.6 umol/kg, ip after 60 days (reference value: 41.6 +/- 8.7 %); format: functional
Mus musculus [5] = assay: Induction of weight loss in C3H/HeN mouse at 4.2 umol/kg, ip after 60 days (reference value: 33.3 +/- 5.0 %); format: functional
Mus musculus [6] = assay: Induction of weight loss in C3H/HeN mouse at 4.2 umol/kg, ip after 60 days (reference value: 27.7 +/- 4.6 %); format: functional
Mus musculus [7] = assay: Induction of weight loss in C3H/HeN mouse at 37.8 umol/kg, ip after 60 days (reference value: 31.5 +/- 8.2 %); format: functional
Mus musculus [8] = assay: Induction of weight loss in C3H/HeN mouse at 12.6 umol/kg, ip after 60 days (reference value: 18.8 +/- 1.8 %); format: functional
Mus musculus [9] = assay: Toxicity in C3H/HeN mouse assessed as mortality at 12.6 umol/kg, ip; format: organism-based; details: in vivo; outline: as §1
Mus musculus [10] = assay: Induction of weight loss in C3H/HeN mouse at 0.14 umol/kg, ip after 60 days (reference value: 41.6 +/- 8.7 %); format: functional
Mus musculus [11] = assay: Induction of weight loss in C3H/HeN mouse at 1.4 umol/kg, ip after 60 days (reference value: 26.1 +/- 7.9 %); format: functional
Mus musculus [12] = assay: Induction of weight loss in C3H/HeN mouse at 0.42 umol/kg, ip after 60 days (reference value: 23.6 +/- 3.7 %); format: functional
Mus musculus [13] = assay: Toxicity in C3H/HeN mouse assessed as mortality at 4.2 umol/kg, ip after 15 days; format: organism-based; details: in vivo, 360 h; outline: as §1
Mus musculus [14] = assay: Induction of weight loss in C3H/HeN mouse at 4.2 umol/kg, ip after 60 days (reference value: 26.1 +/- 7.8 %); format: functional
Mus musculus [15] = assay: Induction of weight loss in C3H/HeN mouse at 1130 umol/kg, ip after 18 days (reference value: 12.8 +/- 1.5 %); format: functional
Mus musculus [16] = assay: Induction of weight loss in C3H/HeN mouse at 377 umol/kg, ip after 60 days (reference value: 24.5 +/- 3.5 %); format: functional
Mus musculus [17] = assay: Induction of weight loss in C3H/HeN mouse at 37.8 umol/kg, ip after 60 days (reference value: 35.6 +/- 3.1 %); format: functional
Mus musculus [18] = assay: Toxicity in C3H/HeN mouse assessed as difficulty in eating at 4.2 uM/kg, ip after 60 days; format: organism-based; details: in vivo, 1440 h
Mus musculus [19] = assay: Induction of weight loss in C3H/HeN mouse at 4.2 umol/kg, ip after 60 days (reference value: 30.1 +/- 5.9 %); format: functional
Mus musculus [20] = assay: Induction of weight loss in C3H/HeN mouse at 0.47 umol/kg, ip after 60 days (reference value: 27.7 +/- 4.6 %); format: functional
Mus musculus [21] = assay: Induction of weight loss in C3H/HeN mouse at 1.4 umol/kg, ip after 60 days (reference value: 31.5 +/- 8.2 %); format: functional
Mus musculus [22] = assay: Toxicity in C3H/HeN mouse assessed as perceptible deterioration in health at 4.2 uM/kg, ip after 60 days; format: organism-based; details: in vivo, 1440 h
Outline: (§2)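 Male C3H/HeN mice, about 50 days old and in groups of 4, received one ip dose in 42% aqueous DMSO on day 1 after 7–10 days of baseline monitoring; vehicle-only animals served as controls. Food and water intake and body weight were recorded 2–3 times weekly for 60 days. General health was checked by observing clinical signs.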

Mus musculus [23] = assay: Toxicity in C3H/HeN mouse assessed as difficulty in drinking at 4.2 uM/kg, ip after 60 days; format: organism-based; details: in vivo, 1440 h
Mus musculus [24] = assay: Toxicity in C3H/HeN mouse assessed as loss of appetite at 4.2 uM/kg, ip after 60 days; format: organism-based; details: in vivo, 1440 h; outline: as §2
Mus musculus [25] = assay: Toxicity in C3H/HeN mouse assessed as mortality at 4.2 umol/kg, ip; format: organism-based; details: in vivo; outline: as §1

For `Cn1c(C[N+](C)(C)Cc2ccc(/C=C/C(=O)N3CC(CO)c4c3cc(N)c3ccccc43)cc2)ccc1S(C)(=O)=O.[Br-]` (centres undefined), the Activity (Mus musculus [1]) was “Toxic”, the Activity (Mus musculus [2]) was 36.8% and the Activity (Mus musculus [3]) was 42.6%.

For `Cn1c(C[N+](C)(C)CCCCCCC(=O)N2CC(CCl)c3c2cc(N)c2ccccc32)ccc1S(C)(=O)=O.O=C([O-])C(F)(F)F` (centres undefined), the Activity (Mus musculus [4]) was 2.9% and the Activity (Mus musculus [5]) was 11.6%.

Compound `Cn1c(C[N+](C)(C)Cc2ccc(/C=C/C(=O)N3CC(CCl)c4c3cc(O)c3ccccc43)cc2)ccc1[N+](=O)[O-].[Br-]` (centres undefined) has an Activity (Mus musculus [6]) of 18.8%.

`Cn1c(C[N+](C)(C)Cc2ccc(/C=C/C(=O)N3CC(CO)c4c3cc(N)c3ccccc43)cc2)ccc1[N+](=O)[O-].[Br-]` (centres undefined) showed an Activity (Mus musculus [7]) of 18.8% and an Activity (Mus musculus [8]) of 23.7%.

With `Cn1c(C[N+](C)(C)CCCCCC(=O)N2CC(CCl)c3c2cc(N)c2ccccc32)ccc1S(C)(=O)=O.O=C([O-])C(F)(F)F` (centres undefined) the Activity (Mus musculus [9]) was “Toxic” and the Activity (Mus musculus [5]) was 16.8%.

`Cn1c(C[N+](C)(C)Cc2ccc(/C=C/C(=O)N3CC(CCl)c4c3cc(N)c3ccccc43)cc2)ccc1S(C)(=O)=O.[Br-]` (centres undefined) gave an Activity (Mus musculus [10]) of 44.1%, an Activity (Mus musculus [11]) of -22.8% and an Activity (Mus musculus [12]) of -7.6%.

For `CN(Cc1ccc(/C=C/C(=O)N2CC(CCl)c3c2cc(N)c2ccccc32)cc1)Cc1ccc([N+](=O)[O-])n1C` (centres undefined), the Activity (Mus musculus [13]) was “Toxic” and the Activity (Mus musculus [14]) was 21%.

Compound `CN(N=O)C(=O)N[C@@H](C=O)[C@@H](O)[C@H](O)[C@H](O)CO` [STREPTOZOCIN] has an Activity (Mus musculus [15]) of -22.1% and an Activity (Mus musculus [16]) of 23.7%.

`CC1CN(C(=O)/C=C/c2ccc(C[N+](C)(C)Cc3ccc([N+](=O)[O-])n3C)cc2)c2cc(N)c3ccccc3c21.[Br-]` (centres undefined) was tested, and the Activity (Mus musculus [6]) was 26% and the Activity (Mus musculus [17]) was 43.2%.

In the case of `Cn1c(C[N+](C)(C)Cc2ccc(/C=C/C(=O)N3CC(CCl)c4c3cc(N)c3ccccc43)cc2)ccc1[N+](=O)[O-].[Br-]` (centres undefined), the Activity (Mus musculus [18]) was “Non-toxic”, the Activity (Mus musculus [19]) was -4.1% and the Activity (Mus musculus [20]) was 38.3%. The Activity (Mus musculus [21]) was 19%, the Activity (Mus musculus [22]) was “Non-toxic” and the Activity (Mus musculus [23]) was “Non-toxic”. For the same compound, the Activity (Mus musculus [24]) was “Non-toxic”.

For `C[N+](C)(C)Cc1ccc(/C=C/C(=O)N2CC(CCl)c3c2cc(N)c2ccccc32)cc1.[Cl-]` (centres undefined), the Activity (Mus musculus [25]) was “Toxic” and the Activity (Mus musculus [20]) was 17%.

`CC1CN(C(=O)/C=C/c2ccc(C[N+](C)(C)Cc3ccc(S(C)(=O)=O)n3C)cc2)c2cc(N)c3ccccc3c21.[Br-]` (centres undefined) was tested, and the Activity (Mus musculus [17]) was 30.4%.

From ChEMBL document CHEMBL1938280, “Weight loss effects of quaternary salts of 5-amino-1-(chloromethyl)-1,2-dihydro-3H-benz[e]indoles; structure-activity relationships” (Bioorg Med Chem, 2012)
